Source: ChEMBL document CHEMBL4616681, “Discovery of 3-Pyridyl Isoindolin-1-one Derivatives as Potent, Selective, and Orally Active Aldosterone Synthase (CYP11B2) Inhibitors” (J Med Chem, 2020)

Assays:
[1] = Intrinsic clearance in mouse liver microsomes preincubated for 10 mins followed by NADPH regenerating system addition and measured up to 30 mins by LC/MS-MS analysis; type: ADME, Microsome
In short: (§1)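 Liver microsomes at 0.5 mg protein/mL in 100 mM potassium phosphate, pH 7.4. Compound preincubated 10 min at 37 °C. Intrinsic clearance scaled using the well-stirred liver model.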

[2] = molecular target: T1, Cytochrome P450 11B2, mitochondrial (Homo sapiens, UniProt P19099); test: Inhibition of human CYP11B2 expressed in human renal leiomyoblastoma cells harboring FDXR/FDX using 1-deoxycorticosterone as substrate by HTRF assay; type: cell-based
T1 sequence (P19099 whole entry): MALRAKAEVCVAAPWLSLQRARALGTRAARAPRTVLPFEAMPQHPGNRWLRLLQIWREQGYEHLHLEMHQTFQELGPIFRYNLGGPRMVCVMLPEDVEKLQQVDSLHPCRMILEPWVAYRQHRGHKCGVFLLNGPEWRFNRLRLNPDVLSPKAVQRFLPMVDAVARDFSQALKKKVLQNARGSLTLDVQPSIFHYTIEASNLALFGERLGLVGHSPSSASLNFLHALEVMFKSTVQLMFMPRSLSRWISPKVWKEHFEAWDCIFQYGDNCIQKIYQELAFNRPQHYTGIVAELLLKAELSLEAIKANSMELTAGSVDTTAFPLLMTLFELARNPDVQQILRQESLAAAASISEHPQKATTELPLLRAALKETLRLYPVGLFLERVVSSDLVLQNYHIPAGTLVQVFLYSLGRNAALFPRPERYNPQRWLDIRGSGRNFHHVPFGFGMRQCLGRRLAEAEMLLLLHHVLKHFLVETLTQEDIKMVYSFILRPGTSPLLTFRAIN
In short: (§2)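 Cells with endogenous FDXR/FDX and no detectable CYP11B activity, stably transfected (CMV promoter, neomycin selection, G-418 400 µg/mL) with CYP11B1 or CYP11B2 of the named species. Assayed in DMEM/F12 with 2.5% charcoal-treated FCS. Substrate 1 µM 11-deoxycorticosterone (B2) or 11-deoxycortisol (B1), 16 hr. Aldosterone or cortisol in supernatant measured by HTRF. IC50 from 4-parameter MMF fit; selectivity factor is the B1/B2 IC50 ratio.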

[3] = Intrinsic clearance in human liver microsomes preincubated for 10 mins followed by NADPH regenerating system addition and measured up to 30 mins by LC/MS-MS analysis; type: ADME, Microsome; settings: read-out: CLH; in short: as §1
[4] = molecular target: T2, Cytochrome P450 11B1, mitochondrial (Homo sapiens, UniProt P15538); test: Inhibition of human CYP11B1 expressed in human renal leiomyoblastoma cells harboring FDXR/FDX using 1-deoxycortisol as substrate by HTRF assay; type: ADME, cell-based; in short: as §2
T2 sequence (P15538 whole entry): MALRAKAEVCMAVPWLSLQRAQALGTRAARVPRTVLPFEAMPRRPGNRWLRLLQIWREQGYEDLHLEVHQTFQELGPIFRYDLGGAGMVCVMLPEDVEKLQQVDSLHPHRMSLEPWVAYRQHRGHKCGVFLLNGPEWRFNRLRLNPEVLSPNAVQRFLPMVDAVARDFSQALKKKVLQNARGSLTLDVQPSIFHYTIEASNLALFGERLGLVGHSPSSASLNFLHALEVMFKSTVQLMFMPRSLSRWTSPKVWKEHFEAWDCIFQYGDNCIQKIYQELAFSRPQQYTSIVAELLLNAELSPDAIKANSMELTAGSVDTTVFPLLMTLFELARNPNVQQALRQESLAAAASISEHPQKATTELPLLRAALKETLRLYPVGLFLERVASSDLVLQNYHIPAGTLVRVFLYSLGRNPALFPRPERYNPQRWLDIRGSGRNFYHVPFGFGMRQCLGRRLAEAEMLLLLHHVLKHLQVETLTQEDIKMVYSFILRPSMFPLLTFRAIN

[5] = Selectivity ratio of IC50 for human CYP11B1 expressed in human renal leiomyoblastoma cells harboring FDXR/FDX to IC50 for human CYP11B2 expressed in human renal leiomyoblastoma cells harboring FDXR/FDX; type: cell-based; in short: as §2
[6] = Intrinsic clearance in rat liver microsomes preincubated for 10 mins followed by NADPH regenerating system addition and measured up to 30 mins by LC/MS-MS analysis; type: ADME, Microsome; in short: as §1
[7] = Inhibition of cynomolgus monkey CYP11B2 expressed in human G401 cells using 1-deoxycorticosterone as substrate by HTRF assay; type: cell-based, Macaca fascicularis; settings: g-401; in short: as §2
[8] = Selectivity ratio of IC50 for cynomolgus monkey CYP11B1 expressed in human G401 cells to IC50 for cynomolgus monkey CYP11B2 expressed in human G401 cells; type: cell-based; in short: as §2

SMILES	predicted hepatic clearance (CLH) [1] [mL/min/kg]	IC50 [2] [nM]	predicted hepatic clearance [3] [mL/min/kg]	IC50 [4] [nM]	predicted hepatic clearance (CLH) [6] [mL/min/kg]	IC50 [7] [nM]	Ratio IC50 [5]	Ratio IC50 [8]
CC[C@H]1c2cc(Cl)ccc2C(=O)N1c1cncc2c1CCC[C@H]2NC(C)=O	< 20.2	97	< 3.5	3630	–	–	37	–
CC[C@@H]1c2cc(Cl)ccc2C(=O)N1c1cncc2c1CCC[C@H]2NC(C)=O	< 20.2	7	< 3.5	334	–	–	48	–
CCS(=O)(=O)NCc1cncc(N2C(=O)c3ccc(Cl)cc3C2(C)C)c1	–	92	–	–	–	–	31	–
Cc1ccc(C(=O)Nc2cccnc2)cc1	–	> 3000	–	> 3000	–	–	–	–
CCC(=O)N[C@@H]1CCCc2c1cncc2N1CCc2cc(Cl)ccc2C1=O	–	119	< 3.5	3330	< 20.2	–	–	–
O=C(Nc1cccnc1)c1ccccc1Cl	–	967	–	> 3000	–	–	> 3	–
CC(=O)N[C@@H]1CCCc2c1cncc2N1Cc2cc(Cl)ccc2C1=O	< 20.2	44	< 3.5	2330	–	–	53	–
CC(=O)N1CCC(c2cncc(N3C(=O)c4ccc(Cl)cc4C3(C)C)c2)CC1	–	5	–	–	–	2	77	466
CC(=O)NCc1cncc(N2C(=O)c3ccc(Cl)cc3C2(C)C)c1	–	59	–	–	–	14	47	333
CC(=O)N1CC2(C1)CN(c1cncc(N3C(=O)c4ccc(Cl)cc4C3(C)C)c1)C2	–	23	–	–	3.71	–	640	–
CC1(C)c2cc(Cl)ccc2C(=O)N1c1cncc(CNS(C)(=O)=O)c1	–	33	–	–	–	10	49	179
CC(=O)N1CCC(Oc2cncc(N3C(=O)c4ccc(Cl)cc4C3(C)C)c2)CC1	–	4	–	–	–	2	61	225
CC(=O)N[C@@H]1CCCc2c1cncc2N1C(=O)c2ccc(Cl)cc2[C@@H]1C1CC1	–	354	–	> 30000	–	–	> 85	–
CS(=O)(=O)N[C@@H]1CCCc2c1cncc2N1Cc2cc(Cl)ccc2C1=O	< 20.2	998	< 3.5	9350	–	–	9	–
N#Cc1ccc(C(=O)Nc2cccnc2)cc1	–	454	–	> 3000	–	–	> 7	–
CCC(=O)NCc1cncc(N2C(=O)c3ccc(Cl)cc3C2(C)C)c1	–	282	–	–	–	–	28	–

SMILES	predicted hepatic clearance (CLH) [1] [mL/min/kg]	IC50 [2] [nM]	predicted hepatic clearance [3] [mL/min/kg]	IC50 [4] [nM]	predicted hepatic clearance (CLH) [6] [mL/min/kg]	IC50 [7] [nM]	Ratio IC50 [5]	Ratio IC50 [8]
CC(=O)N1CC[C@@H](Oc2cncc(N3C(=O)c4ccc(Cl)cc4C3(C)C)c2)C1	–	11	–	–	–	7	113	643
O=C(Nc1cccnc1)c1ccc(Cl)cc1	–	420	–	> 3000	–	–	> 7	–
CCC(=O)N[C@@H]1CCCc2c1cncc2N1C(=O)c2ccc(Cl)cc2[C@@H]1CC	< 20.2	12	< 3.5	345	–	–	29	–
CN(C(=O)c1ccc(Cl)cc1F)c1cccnc1	–	> 3000	–	> 3000	–	–	–	–
Cc1ccncc1C(=O)N1CC2(C1)CN(c1cncc(N3C(=O)c4ccc(Cl)cc4C3(C)C)c1)C2	–	14	–	–	–	–	1870	–
CN(C(=O)c1ccc(C#N)cc1)c1cccnc1	–	> 3000	–	> 3000	–	–	–	–
CC(=O)N[C@H]1CCCc2c1cncc2N1Cc2cc(Cl)ccc2C1=O	–	5140	–	39600	–	–	8	–
O=C(Nc1cccnc1)c1ccc(Cl)cc1F	–	297	–	> 3000	–	–	> 10	–
CCC(=O)N[C@@H]1CCCc2c1cncc2N1C(=O)c2ccc(Cl)cc2[C@H]1CC	44.9	90	< 3.5	10200	–	–	114	–
CCS(=O)(=O)N[C@@H]1CCCc2c1cncc2N1Cc2cc(Cl)ccc2C1=O	27	40	< 3.5	1790	–	–	45	–
CC(=O)N[C@@H]1CCCc2c1cncc2N1C(=O)c2ccc(Cl)cc2[C@H]1C1CC1	–	100	–	22800	–	–	228	–
CC(=O)N1CC[C@H](Oc2cncc(N3C(=O)c4ccc(Cl)cc4C3(C)C)c2)C1	–	7	–	–	–	5	81	193
C[C@@H](NS(C)(=O)=O)c1cncc(N2C(=O)c3ccc(Cl)cc3C2(C)C)c1	–	8	–	–	–	4	71	93
Cc1cc(Cl)ccc1C(=O)N(C)c1cccnc1	–	> 3000	–	> 3000	–	–	–	–
Cc1cccnc1C(=O)NCc1cncc(N2C(=O)c3ccc(Cl)cc3C2(C)C)c1	–	9	–	–	–	–	89	191

The next lines start with results.

predicted hepatic clearance (CLH) [1] [mL/min/kg]	IC50 [2] [nM]	predicted hepatic clearance [3] [mL/min/kg]	IC50 [4] [nM]	predicted hepatic clearance (CLH) [6] [mL/min/kg]	IC50 [7] [nM]	SMILES	Ratio IC50 [5]	Ratio IC50 [8]
< 20.2	4	< 3.5	81	–	–	CC(=O)N[C@@H]1CCCc2c1cncc2N1C(=O)c2ccc(Cl)cc2[C@@H]1C	20	–
25	108	< 3.5	4280	–	–	CC1(C)c2cc(Cl)ccc2C(=O)N1c1cccnc1	40	–
< 20.2	6	< 3.5	414	–	–	CCC(=O)N[C@@H]1CCCc2c1cncc2N1C(=O)c2ccc(Cl)cc2[C@@H]1C	69	–
–	161	9.4	32500	–	–	O=C1c2ccc(Cl)cc2C(C2CC2)N1c1cccnc1 (stereo not given)	202	–
45.6	66	< 3.5	9410	–	–	CCC(=O)N[C@@H]1CCCc2c1cncc2N1C(=O)c2ccc(Cl)cc2[C@H]1C	143	–
30.9	104	< 3.5	3540	–	–	O=C1c2cc(F)c(Cl)cc2CCN1c1cccnc1	34	–
–	1070	–	214	–	–	O=C1c2ccc(Cl)cc2C(Cc2ccccc2)N1c1cccnc1 (stereo not given)	0.2	–
–	120	3.5	4450	–	–	O=C1c2ccc(Cl)cc2C2(CC2)N1c1cccnc1	37	–
–	1120	–	> 3000	–	–	O=C1c2ccccc2CN1c1cccnc1	> 3	–
65.9	121	6.6	3340	–	–	CCC1c2cc(Cl)ccc2C(=O)N1c1cccnc1 (stereo not given)	28	–
66.5	123	12.2	1250	–	–	CC1c2cc(Cl)ccc2C(=O)N1c1cccnc1 (stereo not given)	10	–
–	277	–	> 3000	–	–	Cc1cc(Cl)ccc1C(=O)Nc1cccnc1	> 11	–
43.5	130	< 3.5	5140	–	–	CC(=O)N[C@@H]1CCCc2c1cncc2N1C(=O)c2ccc(Cl)cc2[C@H]1C	40	–
